Experimental data: ChEMBL document CHEMBL4118065, “Design, synthesis and antimycobacterial activity of novel imidazo[1,2-a]pyridine-3-carboxamide derivatives” (Eur J Med Chem, 2017)
≈ marks a conversion by molar mass, not a printed value.

Assays:
[1] = tested on: Mycobacterium tuberculosis; assay: Antimycobacterial activity against isoniazid/rifampicin-resistant Mycobacterium tuberculosis MTB11168 after 7 days by microplate Alamar blue assay; format: functional; details: MTB11168, 168 h
Method in brief: (§1)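 MABA against replicating M. tuberculosis. Cells grown to late log phase (70–100 Klett units) in 7H9 broth with 0.2% glycerol, 0.05% Tween 80 and 10% ADC. They were washed in PBS, filtered (8 µm) and frozen. Twofold compound dilutions received 2×10^5 CFU per well at 37 °C. Tween 80 and Alamar blue were added on day 7, then 16–24 h more. Fluorescence read at 530/590 nm. MIC = lowest concentration giving ≥90% fluorescence reduction versus bacterium-only controls.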

[2] = tested on: Mycobacterium tuberculosis; assay: Antimycobacterial activity against isoniazid/rifampicin-resistant Mycobacterium tuberculosis MTB9160 after 7 days by microplate Alamar blue assay; format: functional; details: MTB9160, 168 h; method in brief: as §1

Work on `Cc1ccc2nc(C)c(C(=O)NCCNc3ccc(C(C)(C)C)cc3)n2c1` yielded an MIC90 [1] of 1.37 µM (≈ 0.499 µg/mL) and an MIC90 [2] of 0.57 µM (≈ 0.208 µg/mL).

`COc1ccc(NCCNC(=O)c2c(C)nc3ccc(C)cn23)cc1` showed an MIC90 [1] of 1.47 µM (≈ 0.497 µg/mL) and an MIC90 [2] of 2.64 µM (≈ 0.893 µg/mL).

`CO[C@H]1/C=C/O[C@@]2(C)Oc3c(C)c(O)c4c(O)c(c(/C=N/N5CCN(C)CC5)c(O)c4c3C2=O)NC(=O)/C(C)=C\C=C\[C@H](C)[C@H](O)[C@@H](C)[C@@H](O)[C@@H](C)[C@H](OC(C)=O)[C@@H]1C` [RIFAMPIN] gave an MIC90 [1] of over 57 µM and an MIC90 [2] of over 57 µM.

Work on `Cc1ccc2nc(C)c(C(=O)NCCOc3ccc(Br)cc3)n2c1` yielded an MIC90 [1] of under 0.041 µM and an MIC90 [2] of 0.2 µM (≈ 0.0777 µg/mL).

Work on `NNC(=O)c1ccncc1` [ISONIAZID] yielded an MIC90 [1] of over 291 µM and an MIC90 [2] of over 291 µM.
